For 18 compounds, Activity, IC50 and %max results are on record in ChEMBL document CHEMBL2177035, “Design and synthesis of dual modulators of soluble epoxide hydrolase and peroxisome proliferator-activated receptors” (J Med Chem, 2012).

Molecules are shown by their SMILES. Active and inactive are the calls of the source. The calls are words filed in the database; no cut-off is given here.

The target of assay [1] is T1, Peroxisome proliferator-activated receptor delta (Homo sapiens) (UniProt Q03181).
T1 sequence (whole entry): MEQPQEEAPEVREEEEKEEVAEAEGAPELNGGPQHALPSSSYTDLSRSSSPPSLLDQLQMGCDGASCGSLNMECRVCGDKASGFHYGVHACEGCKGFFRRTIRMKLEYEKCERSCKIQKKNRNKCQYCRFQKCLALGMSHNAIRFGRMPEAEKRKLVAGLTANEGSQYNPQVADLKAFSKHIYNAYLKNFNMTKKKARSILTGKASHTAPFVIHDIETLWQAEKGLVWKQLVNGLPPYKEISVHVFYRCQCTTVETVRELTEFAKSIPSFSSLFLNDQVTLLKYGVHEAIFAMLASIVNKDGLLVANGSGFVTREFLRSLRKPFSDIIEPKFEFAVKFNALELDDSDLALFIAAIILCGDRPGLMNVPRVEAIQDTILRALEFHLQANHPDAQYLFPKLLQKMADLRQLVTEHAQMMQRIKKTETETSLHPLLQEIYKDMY
The experiment in a line: Transactivation of GAL4-fused human PPARdelta ligand binding domain transfected in african green monkey COS7 cells at 10 uM by luciferase reporter gene assay relative to L-165041. The note with it: COS-7. Type of assay: cell-based. The essentials:
(§1)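 COS7 cells in DMEM/10% FCS at 37 °C, 5% CO2, plated 30000/well the day before. Lipofectamine LTX co-transfection of pFR-Luc, pRL-SV40 and Gal4–hPPAR-LBD (pFA-CMV) of the given subtype. After 5 h, switched to phenol red-free DMEM/10% FCS with 0.1% DMSO and compound; overnight incubation. Dual-Glo firefly/renilla luminescence, normalized to DMSO. Maximum effect compared with 1 μM reference agonist (GW7647 for α, L165,041 for δ). Triplicate wells, ≥3 independent runs.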
For orientation: Reporter assays use an easily measured gene product as a stand-in for the process of interest.

For assay [2], the target named is T2, Peroxisome proliferator-activated receptor alpha (Homo sapiens) (UniProt Q07869).
T2 sequence (whole entry): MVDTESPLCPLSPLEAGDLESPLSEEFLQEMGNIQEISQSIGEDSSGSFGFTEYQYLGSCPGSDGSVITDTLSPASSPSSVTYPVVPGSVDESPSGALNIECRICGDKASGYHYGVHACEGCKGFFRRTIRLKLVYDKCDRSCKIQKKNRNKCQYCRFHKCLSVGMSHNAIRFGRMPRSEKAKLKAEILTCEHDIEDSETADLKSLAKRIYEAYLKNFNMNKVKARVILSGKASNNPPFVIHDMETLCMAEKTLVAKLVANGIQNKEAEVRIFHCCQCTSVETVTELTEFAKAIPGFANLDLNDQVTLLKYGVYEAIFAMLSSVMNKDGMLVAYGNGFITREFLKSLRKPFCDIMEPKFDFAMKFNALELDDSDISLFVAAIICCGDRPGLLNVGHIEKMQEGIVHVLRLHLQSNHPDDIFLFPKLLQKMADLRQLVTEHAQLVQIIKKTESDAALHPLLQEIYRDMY
The experiment in a line: Transactivation of GAL4-fused human PPARalpha ligand binding domain transfected in african green monkey COS7 cells at 10 uM by luciferase reporter gene assay relative to GW7647. The note with it: COS-7. Type of assay: cell-based. The gist of the method:
as §1

Assay [3] concerns the target T3, Bifunctional epoxide hydrolase 2 (Homo sapiens, UniProt P34913).
T3 sequence (P34913 whole entry): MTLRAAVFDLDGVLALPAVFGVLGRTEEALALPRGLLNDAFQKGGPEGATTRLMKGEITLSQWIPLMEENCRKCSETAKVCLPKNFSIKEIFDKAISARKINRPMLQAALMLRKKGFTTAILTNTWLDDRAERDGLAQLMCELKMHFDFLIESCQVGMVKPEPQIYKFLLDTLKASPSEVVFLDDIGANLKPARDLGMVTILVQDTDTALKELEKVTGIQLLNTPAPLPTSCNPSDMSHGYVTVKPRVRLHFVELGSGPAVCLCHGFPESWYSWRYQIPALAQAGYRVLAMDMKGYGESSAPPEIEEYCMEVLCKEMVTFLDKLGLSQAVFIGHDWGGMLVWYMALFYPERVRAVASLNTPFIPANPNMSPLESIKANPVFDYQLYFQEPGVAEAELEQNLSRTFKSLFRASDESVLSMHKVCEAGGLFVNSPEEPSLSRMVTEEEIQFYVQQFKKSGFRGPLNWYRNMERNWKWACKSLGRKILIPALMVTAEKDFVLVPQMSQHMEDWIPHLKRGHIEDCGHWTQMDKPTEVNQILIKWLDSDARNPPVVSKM
The experiment in a line: Inhibition of recombinant soluble epoxide hydrolase using PHOME as substrate after 10 mins by fluorescence assay.

For assay [4], the target named is T2, Peroxisome proliferator-activated receptor alpha (Homo sapiens). As to the kind of experiment: Transactivation of GAL4-fused human PPARalpha ligand binding domain transfected in african green monkey COS7 cells by luciferase reporter gene assay. The note with it: COS-7. Type of assay: cell-based. The essentials: (§2)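 Gal4–hPPAR-LBD (α or δ) transient co-transfection with pFR-Luc and pRL-SV40 into COS7 cells seeded 30000/well. Compounds given in phenol red-free DMEM/10% FCS with 0.1% DMSO from 5 h post-transfection, overnight. Firefly over renilla luminescence, divided by DMSO control. EC50 and SD from means of ≥3 determinations by four-parameter logistic fit; triplicate wells, ≥3 independent experiments.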

Assay [5] addresses T1, Peroxisome proliferator-activated receptor delta (Homo sapiens). As to the kind of experiment: Transactivation of GAL4-fused human PPARdelta ligand binding domain transfected in african green monkey COS7 cells by luciferase reporter gene assay. Type of assay: cell-based. The note with it: COS-7. The gist of the method: as §2

With `CCOC(=O)c1cccn1Cc1cccc(CNC(=O)Nc2ccc(OC(F)(F)F)cc2)c1`, the result in assay [1] and in assay [2] was inactive.

One may read the IC50 as the concentration needed to halve the response being measured. In the case of `CCOC(=O)c1cccn1Cc1ccccc1CNC(=O)NC1CCCCC1`, the result in assay [1] and in assay [2] was inactive. The half-maximal inhibitory concentration (IC50) in assay [3] is 39 nM.

In turn, `O=C(NCc1cccc(Cn2cccc2C(=O)O)c1)Nc1ccc(OC(F)(F)F)cc1` had an Activity in assay [2] of 58%. Besides, in assay [3], the 50% inhibitory concentration (IC50) stood at 943 nM. Besides, the %max in assay [4] stood at 97%.

Consider `O=C(NCc1cccc(Cn2cccc2C(=O)O)c1)NC12C[C@H]3C[C@@H](C1)C[C@@H](C2)C3`, for which the result in assay [1] and in assay [2] was inactive. Moreover, the 50% inhibitory concentration (IC50) in assay [3] was determined as 304 nM.

As for `CCOC(=O)c1cccn1Cc1ccccc1CNC(=O)NC12C[C@H]3C[C@@H](C1)C[C@@H](C2)C3`, the outcome in assay [1] and in assay [2] was inactive. Moreover, the 50% inhibitory concentration (IC50) in assay [3] came out at 43 nM.

For the compound `CCOC(=O)c1cccn1Cc1ccccc1CNC(=O)Nc1ccc(OC(F)(F)F)cc1`, the result in assay [1] and in assay [2] was inactive. For the same compound, the IC50 in assay [3] was found to be 2010 nM.

Turning to `CCOC(=O)c1cccn1Cc1ccc(CNC(=O)NC2CCCCC2)cc1`, the outcome in assay [1] and in assay [2] was inactive. The 50% inhibitory concentration (IC50) in assay [3] was 23 nM.

Turning to `CCOC(=O)c1cccn1Cc1ccc(CNC(=O)NC23C[C@H]4C[C@@H](C2)C[C@@H](C3)C4)cc1`, the outcome in assay [1] and in assay [2] was inactive. The half-inhibitory concentration (IC50) in assay [3] stood at 87 nM.

In the case of `O=C(NCc1cccc(Cn2cccc2C(=O)O)c1)NC1CCCCC1`, the result in assay [1] and in assay [2] was inactive. In assay [3], the IC50 was found to be 1920 nM.

`O=C(NCc1ccccc1Cn1cccc1C(=O)O)NC12C[C@H]3C[C@@H](C1)C[C@@H](C2)C3`: the result in assay [5], in assay [1], in assay [2] and in assay [4] was inactive.

In the case of `O=C(NCc1ccc(Cn2cccc2C(=O)O)cc1)NC1CCCCC1`, the outcome in assay [1] and in assay [2] was inactive. The 50% inhibitory concentration (IC50) in assay [3] came out at 252 nM.

Turning to `CCOC(=O)c1cccn1Cc1cccc(CNC(=O)NC23C[C@H]4C[C@@H](C2)C[C@@H](C3)C4)c1`, the outcome in assay [1] and in assay [2] was inactive. The IC50 in assay [3] turned out to be 46 nM.

Turning to `O=C(NCc1ccc(Cn2cccc2C(=O)O)cc1)NC12C[C@H]3C[C@@H](C1)C[C@@H](C2)C3`, the outcome in assay [1] and in assay [2] was inactive. For the same compound, in assay [3], the 50% inhibitory concentration (IC50) turned out to be 73 nM.

For the compound `CCOC(=O)c1cccn1Cc1cccc(CNC(=O)NC2CCCCC2)c1`, the outcome in assay [1] and in assay [2] was inactive. In addition, the IC50 in assay [3] stood at 27 nM.

Turning to `O=C(NCc1ccccc1Cn1cccc1C(=O)O)NC1CCCCC1`, the outcome in assay [1] and in assay [2] was inactive. Also, in assay [3], the IC50 was found to be 747 nM.

Take `CCOC(=O)c1cccn1Cc1ccc(CNC(=O)Nc2ccc(OC(F)(F)F)cc2)cc1`: the result in assay [1] and in assay [2] was inactive. For the same compound, the IC50 in assay [3] turned out to be 611 nM.

Consider `O=C(NCc1ccc(Cn2cccc2C(=O)O)cc1)Nc1ccc(OC(F)(F)F)cc1`, for which the result in assay [5] and in assay [1] was inactive. Besides, the Activity in assay [2] is 67%. Also, the half-inhibitory concentration (IC50) in assay [3] was determined as 258 nM. In assay [4], this compound registered a %max of 90%.

On to `O=C(NCc1ccccc1Cn1cccc1C(=O)O)Nc1ccc(OC(F)(F)F)cc1`, for which the result in assay [5] and in assay [1] was inactive. Moreover, the Activity in assay [2] was determined as 38%. In assay [4], this compound came in with a %max of 55%.
